The values below come from publication PMC5650512 (Cell chemical biology, 2017).

Data set [1] relates to AMPKα (p-Thr172). Put plainly: AMPKα phosphorylation western blot, MDA-MB-231. Format: cell-based. The note with it: 1 µM; 24 hours. (In general: A western blot detects proteins with antibodies after separation by electrophoresis.)
Data set [2] deals with MDA-MB-231 cells. Put plainly: Mitochondrial membrane potential ΔΨm. Format: cell-based.
The subject of data set [3] is AMPKα (p-Thr172). Put plainly: AMPKα Thr172 phosphorylation western blot, MCF-7. Format: cell-based.
Data set [4] concerns MCF-7 cells. Put plainly: Mitochondrial membrane potential ΔΨm. Format: cell-based. In a few lines: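 JC-1 arm: MCF-7 cells exposed to test compound (20 µM, 4 h), with or without pre-treatment with (±)-14,15-EET (1 µM). Red/green ratio quantified as mean ± S.D. (n=4). TMRE arm: 20,000 cells/well grown overnight, TMRE 500 nM for 30 min at 37 °C, two washes in PBS/0.2% BSA, read Ex 530/Em 590 nm. FCCP (10 µM, 30 min) background subtracted.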

The test system of data set [5] is MCF-7 cells. In words: OCR and ECAR, XF Extracellular Flux Analyzer, MCF-7. Format: cell-based.
Data set [6] has as its system STAT3-Tyr705, p70 S6 Kinase-Thr389, mTOR-Ser2448, ERK1/2 phosphorylation. In words: Western blot time course of signaling proteins, MCF-7. Format: cell-based. The conditions noted are these: 20 µM.
Data set [7] has as its target CYP3A4 (Homo sapiens, UniProt P08684). Put plainly: Microsomal CYP3A4-mediated EET biosynthesis. Format: biochemical. The note with it: IC50, inhibition of CYP3A4-mediated synthesis of (±)-14,15-EET, 30 minutes exposure.
In data set [8] the test system is MCF-7 cells. Put plainly: Cellular ATP by luminescent assay. Format: cell-based. The note with it: 6 hours, 10% serum. The essentials: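 Cells seeded in 96-well plates and exposed to vehicle or test compound. Lysis solution added with 5 min orbital shaking, then luciferase/luminescent substrate; 10 min in the dark before reading luminescence. ATP was quantified against a standard curve of known ATP concentrations.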

In data set [9] the test system is MDA-MB-435/LCC6 cell line. Put plainly: MDA-MB-435/LCC6 cell growth. The note with it: data not shown. Format: cell-based.
Data set [10] in a line: Plasma concentration after ip dosing. Format: in vivo, mice. The note with it: female, athymic nude (Foxn1nu/Foxn1nu), mouse, 4 mg/kg/day.
In data set [11] the test system is MCF-7 cell line. Put plainly: MCF-7 cell proliferation. Format: cell-based. The conditions noted are these: for Abrogation of biguanide growth inhibition by (±)-14,15-EET: (±)-14,15-EET 1 µM, MTT at 24 hours.
Data set [12] deals with mTOR, PKC-ζ/λ, AMPKα in MCF-7 tumors. In words: Signaling proteins in MCF-7 xenograft tumors. Format: in vivo, mice.
Data set [13] has as its system MDA-MB-231 cell line. Put plainly: MDA-MB-231 cell growth. Format: cell-based.
For data set [14], the system named is AMPKα in MDA-MB-231 tumors. Put plainly: Signaling proteins in MDA-MB-231 xenograft tumors. Also on record: species or system mice. The conditions noted are these: in vivo.
Data set [15] deals with T47D cell line. Put plainly: T47D cell growth. Format: cell-based.
Data set [16] has as its target T1, CYP2J2 (Homo sapiens, UniProt P51589).
T1 sequence (P51589 1-502): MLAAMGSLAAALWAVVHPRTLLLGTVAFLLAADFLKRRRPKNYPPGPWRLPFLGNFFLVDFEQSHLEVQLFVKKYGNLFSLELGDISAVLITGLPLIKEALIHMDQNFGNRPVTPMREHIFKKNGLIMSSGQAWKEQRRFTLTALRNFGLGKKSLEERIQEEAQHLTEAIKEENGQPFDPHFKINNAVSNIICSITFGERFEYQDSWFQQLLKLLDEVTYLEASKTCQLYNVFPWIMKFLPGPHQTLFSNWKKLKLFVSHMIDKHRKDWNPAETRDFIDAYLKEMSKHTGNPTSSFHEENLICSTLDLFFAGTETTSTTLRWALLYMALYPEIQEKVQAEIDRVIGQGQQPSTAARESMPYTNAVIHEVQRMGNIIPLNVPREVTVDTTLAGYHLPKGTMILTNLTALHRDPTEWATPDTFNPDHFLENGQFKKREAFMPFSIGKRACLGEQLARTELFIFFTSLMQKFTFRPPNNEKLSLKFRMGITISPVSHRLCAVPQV
In words: CYP2J2 AA epoxygenase activity. Format: biochemical. The conditions noted are these: data not shown.

For data set [17], the system named is MCF-7 mammary fat pad xenograft. In words: MCF-7 orthotopic mammary fat pad xenograft.
Data set [18] relates to MCF-7 cells. Put plainly: Cellular EET levels by LC-ESI/MRM/MS. Format: cell-based. The note with it: 5 mM, 6 hours; P<0.05 for each regioisomer.
Data set [19] concerns cytochrome P450 reductase (CPR). In words: Rate of reduction of cytochrome c by CPR. Format: biochemical. In a few lines:
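Run in a quartz cuvette with 1 mL 0.3 M potassium phosphate, pH 8.3, containing cytochrome c (62 μM) and NADPH (50 μM). Reaction started by adding CPR (final 0.2 mg/mL). Absorbance at 550 followed in real time.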

The mark [20] stands for this setting: metformin 2.5 or 5 mM, over 5 hours.

Molecules are shown by their SMILES.

Sequence of CYP3A4 (P08684 whole entry): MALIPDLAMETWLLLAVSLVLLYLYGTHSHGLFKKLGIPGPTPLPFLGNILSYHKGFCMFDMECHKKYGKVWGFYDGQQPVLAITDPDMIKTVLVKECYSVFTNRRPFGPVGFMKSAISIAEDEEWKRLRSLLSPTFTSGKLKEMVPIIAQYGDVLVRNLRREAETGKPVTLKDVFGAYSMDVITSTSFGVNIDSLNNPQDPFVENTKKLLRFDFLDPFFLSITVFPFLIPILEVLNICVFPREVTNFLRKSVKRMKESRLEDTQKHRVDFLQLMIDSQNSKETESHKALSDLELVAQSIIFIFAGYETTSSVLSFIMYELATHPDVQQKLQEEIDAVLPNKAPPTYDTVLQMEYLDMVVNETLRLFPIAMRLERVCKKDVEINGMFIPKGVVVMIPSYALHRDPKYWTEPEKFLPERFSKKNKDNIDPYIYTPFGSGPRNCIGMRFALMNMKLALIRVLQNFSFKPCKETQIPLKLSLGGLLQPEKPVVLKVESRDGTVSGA

Take `CCCCCC1OC1C/C=C\C/C=C\C/C=C\CCCC(=O)O` (racemic) [(±)-14,15-EET, (±)-14,15-(5Z,8Z,11Z)-EET, reference compound]: the “Effect on AMPK phosphorylation” value in data set [1] was “no effect”. Further, the “Rescue of HBB-reduced ΔΨm by pre-treatment” value in data set [2] (exogenous (±)-14,15-EET, HBB 20 µM) is recorded as “partly rescued”; in data set [4] ((±)-14,15-EET 1 µM, HBB 20 µM), “partly rescued”. In addition, the “Effect on pAMPKα (Thr172) phosphorylation” value in [3] (1 µM, 6 and 24 hours) was “suppression of pAMPKα phosphorylation”. Moreover, the “Effect on ΔΨm alone (JC-1)” value in data set [4] (1 µM, relative to control) is “increased mitochondrial cross membrane potential”.

For `CCCCCC1OC1CCCCCCC/C=C\CCCC(=O)O` (racemic) [(±)-14,15-EEZE], in [3] (associated with OCR suppression), the “Effect on AMPKα activation” value is recorded as “early activation”. In data set [5] (1.0 µM), the “Effect on ECAR” value is given as “suppressed” and the “Effect on OCR” value is reported as “suppressed”.

On to `NC(=O)c1ncn([C@@H]2O[C@H](CO)[C@@H](O)[C@H]2O)c1N` [AICAR], for which, in [5] (AICAR 100 µM), the “Effect on ECAR” value is reported as “increased” and the “Effect on OCR” value was “increased”.

Take `CCCCCCNC(=N)NC(=N)NCc1ccccc1` [HBB, N1-hexyl-N5-benzyl-biguanide]: in data set [6] (by 24 hours, presence or absence of serum), the “Effect on mTOR, S6 kinase and ERK” value is listed as “Significant inhibition”. Moreover, the “Effect on p70 S6 kinase” value in data set [6] (independent of serum starvation) was “rapid and transient activation of p70 S6 kinase at 30 minutes”. Also, the “Effect on Stat3 phosphorylation” value in data set [6] (presence of serum) is “inhibited Stat3 phosphorylation”. For the same compound, the IC50 (commonly the point on the concentration scale where inhibition reaches its midpoint) in data set [7] was 9.5 µM. In addition, the “Reduction of ATP” value in [8] (HBB) is on record as 30%. Also, the “Effect on ΔΨm (JC-1)” value in data set [2] (20 µM for 4 hours) is on record as “rapid reduction of ΔΨm”. Besides, the “Effect on pAMPKα” value in data set [3] (20 µM) is given as “activated pAMPKα within 30 minutes”. Moreover, the “Abrogation of HBB growth inhibition by EETs” value in data set [9] is recorded as “failed to counteract HBB inhibition”. The compound further had a concentration at 1 h in data set [10] of 530 nM. Besides, in [11], the “Abrogation of HBB growth inhibition by EET analog C22” value is recorded as “partially abrogated HBB inhibition” and the “Abrogation of biguanide growth inhibition by (±)-14,15-EET” value was “part of the inhibition”. The “Effect on ΔΨm (JC-1)” value in data set [4] (20 µM for 4 hours) is on record as “rapid reduction of ΔΨm”. In addition, the “Effect on ΔΨm (TMRE, non-quenching conditions)” value in [4] (TMRE 500 nM) is reported as “inhibit ΔΨm in a dose dependent fashion”. In [5], the “Potency of OCR inhibition compared to metformin” value is > 250 fold. Besides, in [5] (HBB 20 and 40 µM), the “Effect on ECAR” value was “transient spike of ECAR, followed by inhibition without recovery” and the “Effect on OCR” value was “rapid, dose-dependent reduction of OCR within 15 minutes”. Moreover, the “Intratumoral PKC-ζ/λ phospho-threonine 410/403 (RPPA)” value in data set [12] (HBB 4 mg/kg/day vs. PBS, P=0.000119) is given as “reduction of PKC-ζ/λ phospho-threonine 410/403”. Also, the “Intratumoral mTOR (RPPA)” value in data set [12] (HBB 4 mg/kg/day vs. PBS, P=4.06×10^−6) is reported as “reduction of mTOR”. Also, in [12] (in vivo), the “AMPKα activation in tumors” value was “failed to activate AMPKα”. For the same compound, in [13], the “Abrogation of HBB growth inhibition by EETs” value is given as “failed to counteract HBB inhibition” and the “Rescue from HBB inhibition by N-acetyl-cysteine (NAC)” value is “rescued by the antioxidant N-acetyl-cysteine (NAC)”. Further, the “AMPKα activation in tumors” value in data set [14] is “did activate AMPKα”. For the same compound, the “Abrogation of HBB growth inhibition by (±)-14,15-EET” value in [15] was “abrogated most of the HBB inhibition”. Also, in data set [16] (microsomal), the “Inhibition of AA epoxygenase activity of CYP2J2” value is given as “did not inhibit”. Moreover, the “Tumor size vs. vehicle” value in data set [17] (4 mg/kg/day, Gompertzian fitting P=0.0354) is given as “smaller than the vehicle-treated from day 8 onward”. For the same compound, the “Hepatic or cardiac toxicities by post-mortem histopathology” value in data set [17] (6 mg/kg ip 4 days per week) was “no HBB-related hepatic or cardiac toxicities”. Besides, the Tumor size result in data set [17] (6 mg/kg ip 4 days per week (24 mg/kg/week), P=0.039) is on record as “reduced tumor size”. Further, the “Tumor weights at the end point relative to vehicle” value in data set [17] (6 mg/kg ip 4 days per week, P=0.034) is on record as “half”. For the same compound, the “Minimal effective dose (MED)” value in data set [17] (ip daily beginning the day after tumor cell implantation) was 4 mg/kg.

As to `CCCCNC(=N)NC(=N)N` [buformin], the “Abrogation of biguanide growth inhibition by (±)-14,15-EET” value in [11] was “part of the inhibition”.

Take `CN(C)C(=N)N=C(N)N` [metformin]: in data set [8] (metformin, normalized to cell number), the “Effect on cellular ATP” value is reported as “no effect”. Also, the “Intracellular EET levels” value in data set [18] is “reduced”. The “Inhibition of transfer of electrons from CPR (rate of reduction of cytochrome c)” value in data set [19] is on record as “does not inhibit”. Moreover, in [11], the “Abrogation of biguanide growth inhibition by (±)-14,15-EET” value was “abrogated most of the growth inhibition”. Further, in data set [5] (setting [20]), the “Effect on ECAR” value is “transient ECAR spike, followed by suppression of ECAR” and the “Effect on OCR” value is “marginal suppression of OCR”. Besides, the “Inhibition of AA epoxygenase activity of CYP2J2” value in data set [16] (0.75, […] or 3 mM) is “not inhibited”.

Take `[H]/N=C(/N)N/C(=N/[H])NCCc1ccccc1` [phenformin]: the “Abrogation of biguanide growth inhibition by (±)-14,15-EET” value in data set [11] is “part of the inhibition”.
